First the molecules themselves.
B1: tRNA (parent)
chain: GUUCCGUUGGCGUAAUGGUAACGCGUCUCCCUCCUAAGGAGAAGACUGCGGGUUCGAGUCCCGUACGGAACG

This sample holds only a part of the variants without activity.

The variants in this data set derive from B1. Briefly: yeast fitness relative to wild type (ratio to wild type); higher = fitter; tRNA-Arg(CCU), competitive growth, 37 C, YPD. The method in brief:
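The tRNA-Arg(CCU) gene variants were made by chemical synthesis with a 3% per-site mutation rate at 69 sites and inserted at the native genomic locus of Saccharomyces cerevisiae. After pooling, the strains were competed in YPD at 37°C for 24 hours in six parallel replicates. Gene amplicons from the start population and each end population were read by 100-nucleotide paired-end sequencing, and Darwinian fitness relative to wild type was taken from genotype frequency changes. Genotypes needed ≥ 100 starting reads, and estimates < 0.5 were set to 0.5.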
For the variant C4G C34U C49A, the yeast fitness was 0.61.

As to U2C A14G C46U C60A, the yeast fitness is at most 0.5.

For G6A U32C A37G C55A A65U G68C, the yeast fitness is at most 0.5.

Consider G6A U16G A21G, for which the yeast fitness is 0.544.

As to U16C C30U C34G G39A, the yeast fitness is at most 0.5.

As for G9A C22G U35C A70G, the yeast fitness is at most 0.5.

With U3G C24U C31U C61U, the yeast fitness was determined as 0.57.

On to C11U A40U C46U C60G, for which the yeast fitness came to 0.589.

Consider U32C A40G G48C A69U A70U, for which the yeast fitness was at most 0.5.

Take U3C C31G U59A: the yeast fitness was at most 0.5.

A20C A37G G56C C66U: the yeast fitness is at most 0.5.

On to A42U C62G G63C A65U, for which the yeast fitness is at most 0.5.

For U7C G52A, the yeast fitness came out at 0.69.

Consider C11G A40C C61U, for which the yeast fitness was at most 0.5.

Regarding U19C A21C C33U C61A A70C, the yeast fitness is at most 0.5.

C4A C29G A36U A65G C66U: the yeast fitness was at most 0.5.

In the case of C5G C33U A57G, the yeast fitness is at most 0.5.

For A57G G67A A70U, the yeast fitness is at most 0.5.

With U28C G63C, the yeast fitness came out at 0.611.

As for G23A G39C A69U, the yeast fitness is at most 0.5.

With U35C G67A, the yeast fitness is 0.637.

On to G18A A20U C60A, for which the yeast fitness is at most 0.5.

As to C11G A20U C27G C29U C62U, the yeast fitness is at most 0.5.

For the variant C5G G10A C11G U16G C33G G58A A65G, the yeast fitness is at most 0.5.

With A42U U54A G58A, the yeast fitness was at most 0.5.

Turning to C5A A42C G63C, the yeast fitness is at most 0.5.

For C29U C49G, the yeast fitness amounted to 0.739.

Regarding G12U A37G C66U, the yeast fitness is 0.614.

On to C33U A36G A45C A57U U59C, for which the yeast fitness is at most 0.5.

In the case of C22U U54A C55U G63A, the yeast fitness came out at 0.54.

Consider A14C U28A A42U, for which the yeast fitness was at most 0.5.

U7C G10C C49U A65G: the yeast fitness was at most 0.5.

As to C33A U54C, the yeast fitness came to 0.561.

Take C27U A69C: the yeast fitness was 1.01.

In the case of C5U C49U C61A, the yeast fitness is at most 0.5.

Take G25C A40G A57C A69U A70C: the yeast fitness is at most 0.5.

For A14U C33A A69G, the yeast fitness is 0.742.

A14G G18C: the yeast fitness is 0.559.

U8G A21G C29U C30A U32C: the yeast fitness was at most 0.5.

C5U U28A G41A A70U: the yeast fitness is at most 0.5.

With G6A C61U A69U, the yeast fitness was 0.632.

As for U19G G39C, the yeast fitness was determined as 0.75.

As to G6A C29U A57G U59C C62U, the yeast fitness was at most 0.5.

Take U8C C22G U28A C33G A57C: the yeast fitness is at most 0.5.

Take U47G A57G: the yeast fitness stood at 0.7.

In the case of C29G A42G U64G, the yeast fitness is at most 0.5.

Turning to C4U G23C G39C G44A, the yeast fitness was at most 0.5.

On to C4U A37U G52C A65C, for which the yeast fitness is at most 0.5.

Turning to C4G G18C, the yeast fitness stood at 0.599.

Turning to C4A C24A G52C A57C U59A G63A, the yeast fitness is at most 0.5.

For U28A A40G G51C U54A G58C C66U, the yeast fitness was at most 0.5.

Turning to U8G U54C, the yeast fitness turned out to be 0.565.

Regarding A21C A57G G67A, the yeast fitness was at most 0.5.

As for U2C G25A A69U, the yeast fitness is 0.711.

As to C5A A37C C49A, the yeast fitness was at most 0.5.

In the case of U26G A36G A70G, the yeast fitness was 0.652.

With U7A U8G G51A A69C, the yeast fitness is at most 0.5.

With U53C A57G C66U, the yeast fitness was at most 0.5.

On to C33G A45G A70U, for which the yeast fitness is at most 0.5.

C11G A21U C55U: the yeast fitness is at most 0.5.

C11G C46A C49U U54C C60U: the yeast fitness was at most 0.5.

Regarding U3C C29U A36U C66U G67A, the yeast fitness is at most 0.5.

U3G C5G U19C: the yeast fitness is at most 0.5.

Regarding U2A U3A U26A A57U C62G C66U, the yeast fitness was at most 0.5.

For A20G G23C G38C, the yeast fitness was at most 0.5.

With U54C U59C, the yeast fitness was determined as 0.714.

With U7C A36U G50C C60A G63A, the yeast fitness is at most 0.5.

Regarding G9A U16C U32G G48C, the yeast fitness was at most 0.5.

For the variant G6C C46A G63A, the yeast fitness was found to be 0.689.

On to U3C C22U, for which the yeast fitness turned out to be 0.824.

As to G9C G23A A40C C55G, the yeast fitness was determined as 0.549.

Turning to U3C G12A C49U, the yeast fitness worked out at 0.569.

U3A C5G C55U G67C: the yeast fitness stood at 0.599.

As to U7C G58A G67A, the yeast fitness worked out at 0.62.

Consider A42C A45C G52C A69U, for which the yeast fitness was at most 0.5.

A21U A40C G58C A65C C66G: the yeast fitness was determined as 0.523.

C4G C55U G63A G68C: the yeast fitness was at most 0.5.

As to U16A G39A C46G, the yeast fitness stood at 0.695.

In the case of A20U C24U A42U C46A G56A G67A, the yeast fitness was at most 0.5.

With C30G C60U C62G C66A, the yeast fitness amounted to 0.695.

For the variant C29A C62U G68A, the yeast fitness is at most 0.5.

For the variant U13A C30G C31U C33G, the yeast fitness was at most 0.5.

A14U A21U C31U A43U G44C: the yeast fitness was at most 0.5.

For the variant U32A A42C A57G A70C, the yeast fitness was at most 0.5.

As for C5G U26A A36C A42G, the yeast fitness was at most 0.5.

C5G U19C U35A A43C A65C: the yeast fitness was at most 0.5.

Regarding C11U A14U U16C G25C C27U C61G, the yeast fitness was at most 0.5.

On to U54A U59C, for which the yeast fitness was 0.613.

Take G6A U32C C46G: the yeast fitness worked out at 0.694.

Consider C5U A20U A70U, for which the yeast fitness was 0.842.

On to C11G C61G, for which the yeast fitness is 0.705.

In the case of U19G A43U C61G, the yeast fitness stood at 0.559.

Regarding G23C U64A, the yeast fitness was 0.564.

Turning to C11A U13A A42U C55A, the yeast fitness is at most 0.5.

With U2A A20C G48C G67C, the yeast fitness is at most 0.5.

Take C29U C30U: the yeast fitness is 0.763.

In the case of C31A G63A, the yeast fitness was found to be 0.676.

On to C5G G6A U53G A57C, for which the yeast fitness is at most 0.5.

As for U7A A36G, the yeast fitness was found to be 0.662.

Take U13G C62G: the yeast fitness worked out at 0.726.

In the case of U16C C22A C31G C46A C49U U54C G68A, the yeast fitness was at most 0.5.

Take C11G C34A G41C G51C G56A: the yeast fitness was at most 0.5.

On to G38C A70U, for which the yeast fitness was 0.628.

For the variant C11G C30G C31G U32A, the yeast fitness was at most 0.5.

With A14U A15C G39C, the yeast fitness is 0.546.

For G18C A21G U47A G67C, the yeast fitness is 0.53.

Regarding U7G U32C, the yeast fitness was 0.992.

On to A21G G56A A65G C66U, for which the yeast fitness was 0.638.

Consider U16A C31U, for which the yeast fitness was 0.979.

As for C22G A36C A40G G58C C60A, the yeast fitness is at most 0.5.

G9A G67C: the yeast fitness is 0.932.

In the case of U8C A43G, the yeast fitness was 0.93.

In the case of C24U U26G C30U G39C, the yeast fitness is at most 0.5.

As to C4U G25A G56A, the yeast fitness worked out at 0.645.

With G23A C34G, the yeast fitness turned out to be 0.582.

Consider A20U C33U C61U A70U, for which the yeast fitness was at most 0.5.

Regarding G18C C62A G68C, the yeast fitness is at most 0.5.

Take U13A G18C A36G G41C: the yeast fitness worked out at 0.706.

As to C30G C62U, the yeast fitness was found to be 0.643.

Take C5U A43G C62A: the yeast fitness came to 0.588.

Consider C22A U47C, for which the yeast fitness is 0.882.

Regarding C5A A40C A69U, the yeast fitness worked out at 0.539.

As to A21C G39A G52C C62U, the yeast fitness was at most 0.5.

Consider G18C C22U C31A C61G, for which the yeast fitness was at most 0.5.

On to G10A U13C, for which the yeast fitness was found to be 0.658.

For the variant C5U U26A U59C, the yeast fitness was found to be 0.722.

As for A15G U26G G41C A43C C66A, the yeast fitness is at most 0.5.

Turning to C5A A21U C24U C27G C55U, the yeast fitness is at most 0.5.

Turning to C5A G39A G56C, the yeast fitness was at most 0.5.

In the case of C34A A43C, the yeast fitness is 0.645.

For C30A C61G, the yeast fitness stood at 0.651.

For the variant U13G A20G C22G, the yeast fitness was found to be 0.581.

For G6A U13G A40U, the yeast fitness turned out to be 0.502.

As to G10C G44C C55G A69U, the yeast fitness came to 0.59.

C4G A15U U54G C55U: the yeast fitness amounted to 0.51.

On to U26C C27U G67C, for which the yeast fitness worked out at 0.713.

As to C22A G23C G67U, the yeast fitness is at most 0.5.

With C5U U19A A20U G48A C60A, the yeast fitness is at most 0.5.

On to U2A G9A U13A U35G A70C, for which the yeast fitness was at most 0.5.

Turning to U19A C33A C34U A36C, the yeast fitness was at most 0.5.

For the variant C24G C33U, the yeast fitness came out at 0.646.

For A14U A20U C66U G67A, the yeast fitness is at most 0.5.

On to C5U A21G G67A, for which the yeast fitness amounted to 0.629.

Regarding G10A C33U A65U, the yeast fitness is at most 0.5.

With C11U G50A G63A, the yeast fitness is 0.606.

For the variant G10C U53A C66U, the yeast fitness is at most 0.5.

Take U19C U35C: the yeast fitness amounted to 0.81.

For C24G G39C C61U C66U, the yeast fitness was at most 0.5.

As for U47C C55G, the yeast fitness amounted to 0.733.

Turning to U19C A69U, the yeast fitness was found to be 0.925.

Regarding U19C C22A U32A A37U A45U, the yeast fitness is at most 0.5.

Turning to C30A G50A G67A, the yeast fitness is 0.543.

With C5U A21G U26A, the yeast fitness amounted to 0.738.

On to U2G A37C, for which the yeast fitness came to 0.585.

As for U32C U47C, the yeast fitness is 0.974.

As to C11U U19A A37C A40C, the yeast fitness worked out at 0.501.

As to G9C A43C, the yeast fitness was determined as 0.58.

As for A36G C61U A70U, the yeast fitness came out at 0.755.

With U13C G50C C66U, the yeast fitness was at most 0.5.

In the case of C4U C24G U35C A57G, the yeast fitness was at most 0.5.

For the variant G10A A20U C30A C62U, the yeast fitness was at most 0.5.

For the variant G10A C29G C34G, the yeast fitness was at most 0.5.

In the case of U26G G41A, the yeast fitness stood at 0.794.

For the variant C22G C30U A37G A43U G67A, the yeast fitness amounted to 0.603.

As for C29A C30U C62G U64A, the yeast fitness came to 0.553.

On to C5G C24G C30G C31U U35A A36U G44A, for which the yeast fitness was 0.832.

Turning to C22G C30G U47C, the yeast fitness is at most 0.5.
